Assay [1] relates to Escherichia coli. Kind of assay: Inhibition of wild-type Escherichia coli MurE compound preincubated for 10 mins before substrate addition at 25 uM measured after 15 mins by LC-MS method. In short, it runs like this:
(§1)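 E. coli wild-type enzyme (4 nM) was preincubated with 25 μM compound for 10 min at 37 °C. Enzymatically generated nucleotide-sugar substrate (~200 μM) plus ATP (~200 μM), or NADPH 200 μM for MurB, was added for 10 min. Reactions were started with amino-acid cosubstrate (MurC–F) or EP-UNAG (MurB), run 15 min at 37 °C, and quenched with formic acid. Product was measured by negative-ESI LC-MS EIC peak area. MgCl2: MurC 10, MurD/E 2, MurF 5 mM; MurB had 5 mM KCl. All in 50 mM NH4HCO3, 0.07% BSA, 1% DMSO; triplicate.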

A short description of assay [2]: GSH reactivity of the compound assessed as half life by RP-HPLC analysis.
For assay [3], the target named is Methionine aminopeptidase 1 (Homo sapiens) (UniProt P53582). Kind of assay: Inhibition of human MetAP at 25 uM after 20 mins by HPLC analysis. In short, it runs like this:
(§2)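 Endpoint assay. Enzyme (50 nM) was preincubated with 25 μM compound for 20 min at 37 °C in 50 mM Tris pH 7.5, 100 mM NaCl, 100 μM CoCl2, 0.075% BSA. MGMM substrate (400 μM) was then added for 15 min (human MetAP-1) or 20 min (E. coli MetAP). Reactions were stopped with TFA. GMM product was quantified by RP-HPLC, UV 214 nm. Triplicate.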

The test system of assay [4] is Escherichia coli. Kind of assay: Inhibition of wild-type Escherichia coli MurD compound preincubated for 10 mins before substrate addition at 25 uM measured after 15 mins by LC-MS method. In outline:
as §1

Assay [5] has as its system Escherichia coli. Kind of assay: Inhibition of wild-type Escherichia coli MurC compound preincubated for 10 mins before substrate addition at 25 uM measured after 15 mins by LC-MS method. In short, it runs like this:
as §1

The target of assay [6] is Genome polyprotein (West Nile virus) (UniProt P06935). Briefly: Inhibition of West Nile virus NS2B-NS3 protease at 50 uM.
Assay [7] relates to Escherichia coli. Kind of assay: Inhibition of Escherichia coli MetAP at 25 uM after 20 mins by HPLC analysis. In outline:
as §2

Assay [8] has as its target Prothrombin (Bos taurus) (UniProt P00735). Briefly: Inhibition of Bovine thrombin using Boc-Val-Pro-Arg-AMC as substrate compound preincubated at 25 uM for 15 mins by fluorescence assay. In outline:
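Bovine thrombin (final 10 nM) was preincubated 15 min with 25 μM compound in 50 mM Tris-HCl pH 7.5, 150 mM NaCl, 0.05% Tween 20. The reaction was started with Boc-Val-Pro-Arg-AMC (50 μM final). Fluorescence (ex 355/em 460 nm) was monitored continuously for 10 min; activity taken as slope (RFU/s). Triplicate.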

Assay [9] deals with Escherichia coli. Briefly: Inhibition of wild-type Escherichia coli MurF compound preincubated for 10 mins before substrate addition at 25 uM measured after 15 mins by LC-MS method. In short, it runs like this:
as §1

Assay [10] deals with Escherichia coli. Kind of assay: Inhibition of wild-type Escherichia coli MurB compound preincubated for 10 mins before substrate addition at 25 uM measured after 15 mins by LC-MS method. In short, it runs like this: as §1
The nature of assay [11]: GSH reactivity of the compound assessed as adducts formation by RP-HPLC analysis. In outline: (§3)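 Fresh aqueous glutathione (10 mM solution) was added to 50 mM Tris-maleate buffer, pH 7.5. The reaction was started with compound from 10 mM DMSO stock (final 250 μM). Mixtures were followed by reversed-phase HPLC on an ODS column with a gradient to 100% B; rate constants are given in l·mol⁻¹·s⁻¹.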

Assay [12] deals with Genome polyprotein (dengue virus type 2) (UniProt P12823). Briefly: Inhibition of Dengue virus serotype 2 NS2B-NS3 protease at 50 uM.
The subject of assay [13] is Escherichia coli. Kind of assay: Inhibition of wild-type Escherichia coli MurA compound preincubated for 10 mins before substrate addition at 25 uM measured after 15 mins by LC-MS method.
The nature of assay [14]: GSH reactivity of the compound assessed as adducts formation meaured over 3 hrs by RP-HPLC analysis. In outline: as §3
The subject of assay [15] is HeLa. Briefly: Cytotoxicity against human HeLa cells assessed as reduction in cell viability after 24 hrs by CellTiter-Blue assay. Type of assay: cell-based. In short, it runs like this: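 HeLa cells seeded in triplicate at 5×10^3 cells/well and grown 24 h at 37 °C/5% CO2. Compounds at varying concentrations were added as a 2x stock in phenol-red-free DMEM with FBS, penicillin/streptomycin, sodium pyruvate and L-glutamine, then left 24 h. Medium was replaced with CellTiter-Blue medium for 3 h. A570/A610 was read after background subtraction, as % of untreated controls; EC50 derived.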

Chain of Genome polyprotein (West Nile virus) (P06935 whole entry): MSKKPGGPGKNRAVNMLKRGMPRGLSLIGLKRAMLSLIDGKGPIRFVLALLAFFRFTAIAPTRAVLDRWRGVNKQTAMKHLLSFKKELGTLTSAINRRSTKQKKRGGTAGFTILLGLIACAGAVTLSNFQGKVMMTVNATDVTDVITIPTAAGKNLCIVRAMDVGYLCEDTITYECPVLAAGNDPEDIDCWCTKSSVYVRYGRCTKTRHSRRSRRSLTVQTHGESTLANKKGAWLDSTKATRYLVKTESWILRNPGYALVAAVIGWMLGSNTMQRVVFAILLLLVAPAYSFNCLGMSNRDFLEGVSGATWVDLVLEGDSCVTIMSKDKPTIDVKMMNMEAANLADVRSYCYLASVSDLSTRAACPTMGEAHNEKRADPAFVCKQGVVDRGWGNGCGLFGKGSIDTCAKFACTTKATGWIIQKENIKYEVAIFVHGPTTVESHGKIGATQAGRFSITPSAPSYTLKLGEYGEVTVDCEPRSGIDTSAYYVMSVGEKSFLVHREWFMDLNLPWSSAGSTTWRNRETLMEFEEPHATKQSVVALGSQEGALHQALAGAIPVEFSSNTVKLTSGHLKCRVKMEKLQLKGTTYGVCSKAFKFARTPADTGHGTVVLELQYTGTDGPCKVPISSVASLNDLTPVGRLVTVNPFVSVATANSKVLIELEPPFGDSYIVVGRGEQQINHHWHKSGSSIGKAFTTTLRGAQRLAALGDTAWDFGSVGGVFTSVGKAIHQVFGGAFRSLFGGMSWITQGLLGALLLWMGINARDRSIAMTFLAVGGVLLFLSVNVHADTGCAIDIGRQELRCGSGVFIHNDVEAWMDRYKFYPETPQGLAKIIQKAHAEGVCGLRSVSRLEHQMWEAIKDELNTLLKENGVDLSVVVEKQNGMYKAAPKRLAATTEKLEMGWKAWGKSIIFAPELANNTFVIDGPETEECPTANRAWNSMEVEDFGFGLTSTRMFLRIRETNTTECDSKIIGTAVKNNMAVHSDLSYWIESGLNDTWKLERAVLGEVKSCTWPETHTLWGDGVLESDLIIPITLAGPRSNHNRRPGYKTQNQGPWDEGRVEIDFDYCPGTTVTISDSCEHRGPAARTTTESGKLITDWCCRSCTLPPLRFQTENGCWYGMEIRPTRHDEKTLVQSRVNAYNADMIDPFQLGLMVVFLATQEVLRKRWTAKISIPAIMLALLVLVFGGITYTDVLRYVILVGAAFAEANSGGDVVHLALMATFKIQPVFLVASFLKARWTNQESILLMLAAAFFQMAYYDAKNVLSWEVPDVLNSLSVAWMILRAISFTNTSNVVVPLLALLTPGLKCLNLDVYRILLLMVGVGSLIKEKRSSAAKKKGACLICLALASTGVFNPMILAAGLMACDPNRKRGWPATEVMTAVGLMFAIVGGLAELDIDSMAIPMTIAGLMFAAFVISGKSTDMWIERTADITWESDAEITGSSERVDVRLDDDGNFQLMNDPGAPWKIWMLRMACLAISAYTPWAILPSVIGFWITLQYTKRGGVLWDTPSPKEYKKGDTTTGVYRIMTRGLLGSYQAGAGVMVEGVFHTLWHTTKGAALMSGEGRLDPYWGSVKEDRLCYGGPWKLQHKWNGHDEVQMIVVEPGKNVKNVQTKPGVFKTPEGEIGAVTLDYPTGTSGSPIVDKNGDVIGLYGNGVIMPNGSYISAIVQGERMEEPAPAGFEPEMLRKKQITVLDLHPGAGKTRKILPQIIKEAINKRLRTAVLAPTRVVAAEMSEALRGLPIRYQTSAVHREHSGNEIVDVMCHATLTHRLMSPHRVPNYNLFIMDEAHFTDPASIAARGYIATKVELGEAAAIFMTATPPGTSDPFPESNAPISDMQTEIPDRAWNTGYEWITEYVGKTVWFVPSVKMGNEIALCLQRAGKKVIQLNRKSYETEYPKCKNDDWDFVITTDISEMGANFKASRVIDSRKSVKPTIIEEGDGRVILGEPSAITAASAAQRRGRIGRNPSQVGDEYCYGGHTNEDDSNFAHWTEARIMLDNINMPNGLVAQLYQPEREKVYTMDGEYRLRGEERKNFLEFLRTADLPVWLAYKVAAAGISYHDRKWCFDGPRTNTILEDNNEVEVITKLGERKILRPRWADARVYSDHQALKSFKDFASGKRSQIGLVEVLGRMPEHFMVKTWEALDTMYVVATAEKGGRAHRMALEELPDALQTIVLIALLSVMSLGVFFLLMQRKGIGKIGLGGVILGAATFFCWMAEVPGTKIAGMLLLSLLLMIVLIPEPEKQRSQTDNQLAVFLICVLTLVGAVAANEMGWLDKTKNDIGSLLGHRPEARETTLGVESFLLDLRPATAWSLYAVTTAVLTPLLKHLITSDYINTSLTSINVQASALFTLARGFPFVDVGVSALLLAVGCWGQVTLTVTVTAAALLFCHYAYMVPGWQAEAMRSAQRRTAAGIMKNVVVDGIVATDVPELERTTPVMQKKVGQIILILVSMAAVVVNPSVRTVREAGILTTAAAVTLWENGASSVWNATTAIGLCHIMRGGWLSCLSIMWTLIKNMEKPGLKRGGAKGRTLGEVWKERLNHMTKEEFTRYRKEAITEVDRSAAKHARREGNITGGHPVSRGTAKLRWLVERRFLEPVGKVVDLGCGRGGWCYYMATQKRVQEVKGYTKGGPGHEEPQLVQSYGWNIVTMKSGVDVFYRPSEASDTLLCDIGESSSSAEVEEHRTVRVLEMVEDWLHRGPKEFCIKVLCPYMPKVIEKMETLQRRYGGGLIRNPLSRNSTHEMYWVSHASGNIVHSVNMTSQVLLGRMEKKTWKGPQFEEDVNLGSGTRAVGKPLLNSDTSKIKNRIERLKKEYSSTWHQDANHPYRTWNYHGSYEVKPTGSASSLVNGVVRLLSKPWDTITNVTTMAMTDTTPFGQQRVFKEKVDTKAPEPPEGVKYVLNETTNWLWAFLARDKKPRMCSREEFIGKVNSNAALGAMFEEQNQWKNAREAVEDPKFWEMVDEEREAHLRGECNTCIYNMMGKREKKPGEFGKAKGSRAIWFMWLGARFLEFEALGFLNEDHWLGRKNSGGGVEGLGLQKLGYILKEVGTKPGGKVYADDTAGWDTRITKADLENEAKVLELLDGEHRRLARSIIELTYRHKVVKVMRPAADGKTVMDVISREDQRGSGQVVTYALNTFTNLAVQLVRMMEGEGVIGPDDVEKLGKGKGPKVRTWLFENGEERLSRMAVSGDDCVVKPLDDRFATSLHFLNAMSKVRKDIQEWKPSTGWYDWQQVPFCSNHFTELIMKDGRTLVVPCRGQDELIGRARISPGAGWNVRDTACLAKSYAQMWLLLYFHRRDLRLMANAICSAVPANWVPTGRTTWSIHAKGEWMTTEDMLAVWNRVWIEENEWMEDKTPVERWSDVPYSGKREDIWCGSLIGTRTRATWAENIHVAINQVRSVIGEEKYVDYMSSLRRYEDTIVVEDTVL

Regarding `O=C(Nc1ccc(F)cc1)C1CC(Br)=NO1` (stereo not given), the inhibition in [1] was 23%; in assay [3] it was less than 15%; in [4] it was less than 15%; in assay [5], less than 15%; in assay [6] it was less than 15%; in assay [7], less than 15%. The inhibition in assay [8] was less than 15%; in assay [9], 21%; in [10], less than 15%; in assay [12], less than 15%; in assay [13] it was less than 15%. Moreover, the T1/2 in assay [2] was more than 200 h. For the same compound, in [11], the Activity is less than 0.1 L/mol/s.

As for `O=C(NCCc1ccccc1)C1CC(Br)=NO1` (stereo not given), the inhibition in assay [1] is 23%; in [3], less than 15%; in [4], 18%; in [5] it was less than 15%; in [6] it was less than 15%; in [7] it was less than 15%. In addition, the inhibition in assay [8] was less than 15%; in assay [9] it was less than 15%; in assay [10], 16%; in [12], less than 15%; in assay [13], less than 15%. For the same compound, the T1/2 in assay [2] is more than 200 h. Besides, the Activity in assay [11] is less than 0.1 L/mol/s.

In the case of `O=C(NC1CCCC1)C1CC(Br)=NO1` (stereo not given), the inhibition is 16% in assay [1]; less than 15% in assay [3]; 15% in [4]; less than 15% in [5]; less than 15% in [6]; less than 15% in assay [7]. For the same compound, the inhibition in assay [8], in assay [9], in assay [10], in [12] and in assay [13] was less than 15% each time. The T1/2 in [2] is more than 200 h. Further, the Activity in [11] was less than 0.1 L/mol/s.

In the case of `C=CC(=O)NCc1ccccc1`, the inhibition in assay [1], in [3], in assay [4], in [5], in assay [6] and in [7] was less than 15% throughout. In addition, the inhibition in assay [8], in assay [9], in [10], in assay [12] and in assay [13] was less than 15% throughout. For the same compound, the Activity in [14] is less than 5%; in assay [11] it was less than 0.1 L/mol/s.

Consider `C=CC(=O)NCCCC`, for which the inhibition in assay [1] was less than 15%; in [3] it was 20%; in assay [4], less than 15%; in assay [5], less than 15%; in assay [6] it was less than 15%; in assay [7] it was less than 15%. For the same compound, the inhibition in assay [8], in assay [9], in [10], in assay [12] and in assay [13] was less than 15% each time. Moreover, the EC50 in assay [15] was more than 100 µM. The results for the Activity in assay [14] and in [11] were less than 5% and less than 0.1 L/mol/s, respectively.

On to `C=CC(=O)Nc1ccc(C)cc1`, for which the inhibition in assay [1], in [3], in assay [4], in assay [5], in [6] and in assay [7] was less than 15% in each case. For the same compound, the inhibition in [8], in [9], in [10], in assay [12] and in assay [13] was less than 15% each time. Besides, the Activity is less than 5% in assay [14] and less than 0.1 L/mol/s in assay [11].

With `C=CC(=O)Nc1ccc([N+](=O)[O-])cc1`, the inhibition in assay [1], in assay [3], in [4], in [5], in assay [6] and in assay [7] was less than 15% in each case. Also, the inhibition in assay [8], in [9], in [10], in assay [12] and in assay [13] was less than 15% each time. In addition, the Activity in assay [14] was less than 5%; in [11] it was less than 0.1 L/mol/s.

Consider `Cc1ccc(NC(=O)C2CC(Br)=NO2)cc1` (stereo not given), for which the inhibition in [1] is less than 15%; in assay [3], less than 15%; in [4], less than 15%; in assay [5], less than 15%; in [6], 22%; in assay [7] it was 19%. For the same compound, the inhibition in assay [8], in assay [9], in assay [10], in [12] and in assay [13] was less than 15% in each case. Further, the T1/2 in assay [2] is more than 200 h. Further, the Activity in [11] was less than 0.1 L/mol/s.

For the compound `COc1ccc(NC(=O)C2CC(Br)=NO2)cc1` (stereo not given), the inhibition is 18% in [1]; less than 15% in assay [3]; less than 15% in assay [4]; less than 15% in assay [5]; 21% in [6]; less than 15% in assay [7]. The inhibition in assay [8], in [9], in assay [10], in assay [12] and in [13] was less than 15% throughout. Moreover, in [2], the T1/2 was more than 200 h. The Activity in assay [11] was less than 0.1 L/mol/s.

Regarding `C=CC(=O)Nc1ccc(F)cc1`, the inhibition in [1], in [3], in assay [4], in [5], in [6] and in assay [7] was less than 15% in each case. Besides, the inhibition in assay [8], in [9], in assay [10], in assay [12] and in [13] was less than 15% throughout. Further, the Activity was less than 5% in assay [14] and less than 0.1 L/mol/s in assay [11].

As for `C=CC(=O)NC(CCCC)C(=O)OC` (stereo not given), the inhibition in [1], in assay [3], in assay [4], in assay [5], in assay [6] and in assay [7] was less than 15% each time. For the same compound, the inhibition in assay [8], in [9], in assay [10], in [12] and in [13] was less than 15% throughout. In addition, the results for the Activity in assay [14] and in assay [11] were less than 5% and less than 0.1 L/mol/s, respectively.

As for `C=CC(=O)Nc1ccc(OC)cc1`, the inhibition in assay [1], in assay [3], in [4], in [5], in [6] and in [7] was less than 15% each time. The inhibition in assay [8], in assay [9], in assay [10], in [12] and in assay [13] was less than 15% throughout. The Activity was less than 5% in assay [14] and less than 0.1 L/mol/s in assay [11].

As for `C=CC(=O)NCCc1ccccc1`, the inhibition in [1], in assay [3], in assay [4], in [5], in assay [6] and in assay [7] was less than 15% each time. In addition, the inhibition in assay [8], in assay [9], in assay [10], in assay [12] and in assay [13] was less than 15% throughout. In addition, the Activity in assay [14] was less than 5%; in assay [11], less than 0.1 L/mol/s.

For orientation: inhibition means the share of the control response that was lost under treatment. Read a high inhibition as a response far below the control. One may read the EC50 as the concentration at which the effect is half-maximal.

(Values after ChEMBL document CHEMBL3352149, “Promiscuity and selectivity in covalent enzyme inhibition: a systematic study of electrophilic fragments” (J Med Chem, 2014).)
